Data published in ChEMBL document CHEMBL1135776, “Benzo- and cyclohexanomazindol analogues as potential inhibitors of the cocaine binding site at the dopamine transporter” (J Med Chem, 2002).

Tests used:
[1] = target: T1, Sodium-dependent dopamine transporter (Homo sapiens, UniProt Q01959); experiment: (§1) Ratio of the IC50 value of Mazindol to that in guinea pig was determined; type: functional; settings: Cavia porcellus; target entry is the homologue from another species
HEK293 [2] = experiment: Ability to block the uptake of [3H]- 5- HT(serotonin) in HEK-hSERT cells; type: functional, cell-based; settings: Homo sapiens
[3] = target: Monoamine transporters; serotonin & dopamine (Homo sapiens) (UniProt P31645+Q01959); experiment: Selectivity ratio as ratio of IC50 value against SERT to that of DAT; type: protein assay
[4] = target: Monoamine transporters; Norepinephrine & dopamine (Homo sapiens) (UniProt Q01959+P23975); experiment: Selectivity ratio as ratio of IC50 value against NET to that of DAT; type: protein assay
[5] = target: Sodium-dependent serotonin transporter (Homo sapiens, UniProt P31645); experiment: Inhibition of [125I]- RTI -55 binding at the Serotonin transporter sites on HEK-hSERT cells; type: cell-based
In short: (§2)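 Membranes from HEK293 cells expressing hDAT, hSERT or hNET (about 10–15 μg protein) preincubated 10 min with compound in Krebs-HEPES pH 7.4 containing pargyline, tropolone and ascorbate. Then [125I]RTI-55 (40–80 pM final) added, 90 min at 25 °C, filtration. […] Duplicates, two or three experiments; IC50 converted to Ki by Cheng-Prusoff.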

HEK293 [6] = experiment: Ability to block the uptake of [3H]- DA(dopamine) in HEK-hDAT cells; type: functional, cell-based; settings: Homo sapiens
[7] = Discrimination ratio against SERT as ratio of IC50 to that of Ki uptake to SERT.; type: functional
In short: (§3)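 Ratio of uptake IC50 in transporter-expressing HEK293 cells to [125I]RTI-55 binding Ki at the same human transporter (DAT, SERT or NET). Both were measured in this work: uptake with 20 nM [3H]amine for 10 min at 25 °C, binding for 90 min at 25 °C.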

[8] = Discrimination ratio against NET as ratio of IC50 to that of Ki uptake to NET.; type: functional; in short: as §3
[9] = Discrimination ratio against DAT as ratio of IC50 to that of Ki uptake to DAT.; type: functional; in short: as §3
[10] = target: T2, Sodium-dependent noradrenaline transporter (Homo sapiens, UniProt P23975); experiment: Displacement of [125I]RTI-55 from human Norepinephrine transporter expressed in HEK cells; type: cell-based, HEK293
In short: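 Membranes from HEK293 cells expressing hNET, about 10–15 μg protein per tube. Compounds diluted from 10 mM DMSO stock, preincubated 10 min, then 40–80 pM [125I]RTI-55 added, 90 min at 25 °C in Krebs-HEPES pH 7.4. […] GF/C filtration; two or three experiments in duplicate; IC50 converted to Ki by Cheng-Prusoff.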

HEK293 [11] = experiment: Ability to block the uptake of [3H]NE (norepinephrine) in HEK-hNET cells; type: functional, cell-based; settings: Homo sapiens
[12] = target: T1, Sodium-dependent dopamine transporter; experiment: Inhibition of [125I]- RTI -55 binding at the Dopamine transporter sites on HEK-hDAT cells; type: cell-based
In short: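 Membranes from HEK293 cells expressing hDAT, hSERT or hNET (about 10–15 μg protein) preincubated 10 min with compound in Krebs-HEPES pH 7.4 containing pargyline, tropolone and ascorbate. Duplicates, two or three experiments; IC50 converted to Ki by Cheng-Prusoff.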

HEK hDAT [13] = experiment: Ratio of the IC50 against DAT in HEK hDAT cells to that of guinea pig striatal membranes.; type: cell-based
[14] = Ratio of the IC50 against DAT in rat striatal membranes to that of guinea pig striatal membranes.; type: cell membranes; settings: Membrane
HEK hDAT [15] = experiment: Ratio of the IC50 against DAT in HEK hDAT cells to that of rat striatal membranes.; type: cell membranes; settings: Membrane
[16] = target: T2, Sodium-dependent noradrenaline transporter; experiment: Inhibition of [125I]- RTI -55 binding at the Norepinephrine transporter sites on HEK-hNET cells; type: cell-based; in short: as §2
[17] = as §1; type: functional
[18] = target: Sodium-dependent dopamine transporter (Rattus norvegicus, UniProt P23977); experiment: Ability to displace [3H]WIN-35428 from dopamine transporter on rat striatal membrane.
In short: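 Rat (male Sprague–Dawley, 200–225 g) striatal membranes in modified Krebs-HEPES pH 7.4; 2.5 mg tissue (wet weight) per tube with 1.5 nM [3H]WIN 35,428. Membranes preincubated 5 min with test compound, then incubated 60 min on ice. Nonspecific binding defined with 0.1 mM cocaine. Filtration over BSA-soaked GF/B filters, scintillation counting; triplicate samples.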

T1 sequence (Q01959 whole entry): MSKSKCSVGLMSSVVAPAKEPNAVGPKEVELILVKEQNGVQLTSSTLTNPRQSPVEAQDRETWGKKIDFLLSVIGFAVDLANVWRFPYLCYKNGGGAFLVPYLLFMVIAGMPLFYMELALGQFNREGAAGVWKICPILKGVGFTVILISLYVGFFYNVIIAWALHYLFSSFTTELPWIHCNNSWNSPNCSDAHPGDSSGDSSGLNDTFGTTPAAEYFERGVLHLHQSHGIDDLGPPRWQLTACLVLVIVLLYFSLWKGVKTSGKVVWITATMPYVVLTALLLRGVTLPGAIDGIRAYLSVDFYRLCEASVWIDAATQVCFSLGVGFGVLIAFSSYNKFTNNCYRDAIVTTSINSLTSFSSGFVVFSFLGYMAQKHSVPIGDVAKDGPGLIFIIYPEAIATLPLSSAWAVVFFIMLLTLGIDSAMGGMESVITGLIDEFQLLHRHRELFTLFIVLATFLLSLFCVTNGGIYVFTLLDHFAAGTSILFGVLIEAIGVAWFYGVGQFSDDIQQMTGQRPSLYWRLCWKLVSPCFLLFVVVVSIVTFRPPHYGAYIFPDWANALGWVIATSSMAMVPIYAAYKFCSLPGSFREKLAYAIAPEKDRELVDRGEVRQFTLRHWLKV
Monoamine transporters; serotonin & dopamine (Homo sapiens), sequence (P31645 whole entry, looked up): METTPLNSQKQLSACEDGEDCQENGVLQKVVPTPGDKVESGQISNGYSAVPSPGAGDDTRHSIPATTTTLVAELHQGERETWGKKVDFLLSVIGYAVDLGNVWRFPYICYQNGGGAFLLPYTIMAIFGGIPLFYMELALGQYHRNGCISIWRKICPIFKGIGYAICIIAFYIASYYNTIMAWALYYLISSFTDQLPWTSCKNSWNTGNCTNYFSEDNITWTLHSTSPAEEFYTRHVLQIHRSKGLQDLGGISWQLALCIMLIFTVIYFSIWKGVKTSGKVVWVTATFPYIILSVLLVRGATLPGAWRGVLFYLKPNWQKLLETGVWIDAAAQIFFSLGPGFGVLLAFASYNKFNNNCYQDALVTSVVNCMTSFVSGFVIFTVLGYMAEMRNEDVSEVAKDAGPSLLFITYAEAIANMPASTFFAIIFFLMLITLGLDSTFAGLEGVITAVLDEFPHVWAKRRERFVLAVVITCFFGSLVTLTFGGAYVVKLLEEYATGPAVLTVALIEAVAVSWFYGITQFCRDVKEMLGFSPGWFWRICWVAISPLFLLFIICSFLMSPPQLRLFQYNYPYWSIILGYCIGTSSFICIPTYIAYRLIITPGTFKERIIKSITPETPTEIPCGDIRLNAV
Monoamine transporters; serotonin & dopamine (Homo sapiens), sequence (Q01959 whole entry, looked up): as the sequence (Q01959 whole entry) above
Sodium-dependent serotonin transporter, sequence (P31645 whole entry): as the sequence (P31645 whole entry, looked up) above
T2 sequence (P23975 whole entry): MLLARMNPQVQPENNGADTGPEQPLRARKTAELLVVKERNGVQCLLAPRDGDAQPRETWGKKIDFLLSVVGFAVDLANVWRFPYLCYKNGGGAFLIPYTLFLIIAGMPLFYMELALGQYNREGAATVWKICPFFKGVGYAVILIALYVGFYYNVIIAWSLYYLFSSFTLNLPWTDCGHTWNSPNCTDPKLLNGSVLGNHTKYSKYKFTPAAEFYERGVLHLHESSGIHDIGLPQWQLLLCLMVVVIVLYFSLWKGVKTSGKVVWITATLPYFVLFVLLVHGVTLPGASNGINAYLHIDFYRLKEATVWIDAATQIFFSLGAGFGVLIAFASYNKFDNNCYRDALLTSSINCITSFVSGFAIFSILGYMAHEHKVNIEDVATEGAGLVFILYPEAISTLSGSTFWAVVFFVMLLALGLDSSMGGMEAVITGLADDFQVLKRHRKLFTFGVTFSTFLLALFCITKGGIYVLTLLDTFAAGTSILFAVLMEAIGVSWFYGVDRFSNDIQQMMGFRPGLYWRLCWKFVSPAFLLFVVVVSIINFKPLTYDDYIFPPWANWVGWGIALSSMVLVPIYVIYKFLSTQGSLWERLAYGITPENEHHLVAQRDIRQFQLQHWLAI
Monoamine transporters; Norepinephrine & dopamine (Homo sapiens), sequence (P23975 whole entry, looked up): as the sequence (P23975 whole entry) above
Monoamine transporters; Norepinephrine & dopamine (Homo sapiens), sequence (Q01959 whole entry, looked up): as the sequence (Q01959 whole entry) above
Sodium-dependent dopamine transporter (Rattus norvegicus, UniProt P23977), sequence (P23977 whole entry): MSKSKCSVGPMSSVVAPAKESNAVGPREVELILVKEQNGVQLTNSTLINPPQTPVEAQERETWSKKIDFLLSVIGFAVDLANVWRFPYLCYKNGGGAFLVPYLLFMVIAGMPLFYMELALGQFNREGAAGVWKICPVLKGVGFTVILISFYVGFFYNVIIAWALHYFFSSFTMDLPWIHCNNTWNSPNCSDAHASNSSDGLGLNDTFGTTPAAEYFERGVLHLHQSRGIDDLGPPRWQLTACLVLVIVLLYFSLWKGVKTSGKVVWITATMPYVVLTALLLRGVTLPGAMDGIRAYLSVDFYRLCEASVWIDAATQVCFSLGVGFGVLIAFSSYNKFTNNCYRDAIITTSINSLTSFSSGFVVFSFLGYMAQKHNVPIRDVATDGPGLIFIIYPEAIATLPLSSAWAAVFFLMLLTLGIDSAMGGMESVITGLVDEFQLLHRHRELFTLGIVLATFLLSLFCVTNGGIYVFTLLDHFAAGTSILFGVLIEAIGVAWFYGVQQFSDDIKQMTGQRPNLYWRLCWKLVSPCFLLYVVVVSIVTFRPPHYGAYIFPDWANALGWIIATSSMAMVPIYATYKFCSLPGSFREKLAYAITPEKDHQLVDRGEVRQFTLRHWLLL

| Structure (SMILES) | Ratio [1] | IC50 (HEK293 [2]) | Ratio [3] | Ratio [4] | Ki [5] | IC50 (HEK293 [6]) | Ratio [7] | Ratio [8] | Ratio [9] | IC50 (HEK293 [11]) | Ki [12] | Ki [16] | further results |
| --- | --- | --- | --- | --- | --- | --- | --- | --- | --- | --- | --- | --- | --- |
| OC1(c2ccc3c(c2)CCCC3)c2ccccc2C2=NCCN21 (stereo not drawn) | < 0.02 | – | – | – | – | – | – | – | – | – | – | – | – |
| OC1(c2ccc(Cl)cc2)c2ccccc2C2=N[C@@H]3CCCC[C@@H]3N21 (stereo partly drawn) | 5.1 | – | – | – | – | – | – | – | – | – | – | – | – |
| OC1(c2ccc(Cl)cc2)c2ccc3ccccc3c2C2=N[C@H]3CCCC[C@@H]3N21 (mixture of isomers) | < 0.02 | – | – | – | – | – | – | – | – | – | – | – | – |
| OC1(c2ccc(Cl)cc2)c2ccccc2C2=NCCCN21 (stereo not drawn) | 10.1 | 53 nM | 22.9 | 10.7 | 39 nM | 3.7 nM | 1.4 | 0.3 | 2.2 | 4.9 nM | 1.7 nM | – | Ki [10]: 18.2 nM |
| OC1(c2ccc3ccccc3c2)c2ccc3ccccc3c2C2=NCCN21 (stereo not drawn) | 13 | 370 nM | 3.9 | 1.9 | 11 nM | 880 nM | 34 | 7 | 311 | 38 nM | 2.83 nM | 5.2 nM | Ratio (HEK hDAT [13]): 0.9; Ratio [14]: 11.6; Ratio (HEK hDAT [15]): 0.07 |
| OC1(c2ccc3ccccc3c2)c2c(c3ccccc3c3ccccc23)C2=NCCN21 (stereo not drawn) | – | – | – | – | – | – | – | – | – | – | – | – | Ratio [17]: <0.02 |
| OC1(c2ccc(Cl)cc2)c2ccc3ccccc3c2C2=NCCN21 (stereo not drawn) | 4 | 3210 nM | 8.2 | 1.2 | 224 nM | 85 nM | 14.3 | 0.4 | 3.2 | 13 nM | 27.2 nM | 33.4 nM | Ratio (HEK hDAT [13]): 2.6; Ratio [14]: 1.5; Ratio (HEK hDAT [15]): 1.7 |
| OC1(c2ccc(Cl)cc2)c2ccccc2C2=NCCN21 (stereo not drawn) [MAZINDOL] | – | 94 nM | – | – | 50 nM | – | – | – | – | 4.9 nM | – | 18 nM | – |
| OC1(c2ccc(Cl)cc2)c2ccccc2C2=N[C@H]3CCCC[C@@H]3N21 (stereo partly drawn) | 15.8 | > 10000 nM | 3.9 | 4.1 | 600 nM | 63 nM | > 17 | 0.5 | 0.4 | 323 nM | 152 nM | 690 nM | Ratio (HEK hDAT [13]): 56.3; Ratio [14]: 12.7; Ratio (HEK hDAT [15]): 4.4; IC50 [18]: 34.2 nM |
| OC1(c2ccc(Cl)cc2)c2c(c3ccccc3c3ccccc23)C2=NCCN21 (stereo not drawn) | – | – | – | – | – | – | – | – | – | – | – | – | Ratio [17]: <0.02 |
| OC1(c2ccc(Cl)cc2)c2c(ccc3ccccc23)C2=NCCN21 (stereo not drawn) | 0.2 | – | – | – | – | – | – | – | – | – | – | – | – |
| OC1(c2ccc(Cl)cc2)c2ccccc2C2=NCc3ccccc3CN21 (stereo not drawn) | < 0.02 | – | – | – | – | – | – | – | – | – | – | – | – |
| OC1(c2ccc(Cl)cc2)c2ccccc2-c2nc3ccccc3n21 (stereo not drawn) | < 0.02 | – | – | – | – | – | – | – | – | – | – | – | – |
| OC1(c2ccc3ccccc3c2)c2ccccc2C2=NCCN21 (stereo not drawn) | 10.4 | 1.8 nM | 0.05 | 0.24 | 2.3 nM | 66 nM | 0.8 | 0.4 | 1.5 | 4.5 nM | 45 nM | 11 nM | Ratio (HEK hDAT [13]): 11; Ratio [14]: 5.7; Ratio (HEK hDAT [15]): 1.9 |
| OC1(c2cccc3ccccc23)c2ccccc2C2=NCCN21 (stereo not drawn) | 0.02 | – | – | – | – | – | – | – | – | – | – | – | – |
| OC1(c2ccc(Cl)cc2)c2ccc3ccccc3c2C2=NCCCN21 (stereo not drawn) | 20.3 | 700 nM | 2.8 | 2.6 | 5.5 nM | 366 nM | 127 | 10 | 182 | 53 nM | 2.01 nM | 5.3 nM | Ratio (HEK hDAT [13]): 1; Ratio [14]: 17.8; Ratio (HEK hDAT [15]): 0.05 |
| OC1(c2ccc(Cl)cc2)c2ccccc2C2=Nc3ccccc3CN21 (stereo not drawn) | < 0.02 | – | – | – | – | – | – | – | – | – | – | – | – |
| OC1(c2ccc(Cl)cc2)c2cc3ccccc3cc2C2=NCCN21 (stereo not drawn) | 1.3 | – | – | – | – | – | – | – | – | – | – | – | – |
